One compound from ChEMBL document CHEMBL3352511, “Pyrrole-3-carboxamides as potent and selective JAK2 inhibitors” (Bioorg Med Chem, 2014) can be followed below.

SMILES strings stand for the structures. pIC50: −log10 of the molar value. The source made the active and inactive calls. The rule behind the calls is not given here.

Data set [1] addresses Dual specificity protein kinase CLK4 (Homo sapiens) (UniProt Q9HAZ1). As to the kind of experiment: Inhibition of human CLK4 at 0.1 uM. Put shortly: (§1)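 KINOMEscan active-site-directed competition binding panel of 442 human kinases, compound tested at 0.1 µM. Primary screen results expressed as % Ctrl, where lower values mean stronger binding.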
The next data set relates to DERL7. As to the kind of experiment: Effect on total STAT5 level in IL-2-activated human DERL7 cells at 0.08 to 10 uM after 2 hrs by SDS-PAGE analysis. In kind it is functional, cell-based. Put shortly: (§2)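 DERL-7 cells were kept in RPMI 1640 with 10% FBS and 20 ng/ml human IL-2, then starved 18 h. Compound was applied for 2 h, followed by IL-2 stimulation (20 ng/ml, 15 min, 37 °C). Cold-PBS-washed cells were lysed in RIPA. Lysates were resolved by SDS-PAGE and western blotted for P-STAT5 and total STAT5, with ECL detection.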

A short description of data set [2]: Half life in Balb nu/nu mouse at 10 mg/kg, iv. To be noted: in vivo. Also on record: dose 10 mg/kg, route intravenous. The class given is ADME, organism-based. The gist of the method:
(§3)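 Overnight-fasted male Nu/Nu mice, single intravenous dose in 10% Tween 80 in 5% dextrose, three mice. Saphenous vein blood taken at predose, 0.083, 0.5, 1, 6 and 24 h. Plasma obtained by centrifugation at 10,000g, 3 min, 4 °C, stored at -80 °C, then analysed by LC/MS/MS.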

A short description of data set [3]: Half life in Balb nu/nu mouse at 10 mg/kg, po. Conditions: in vivo. Also on record: dose 10 mg/kg, route oral. In kind it is ADME, organism-based. Put shortly: (§4)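 Overnight-fasted male Nu/Nu mice, single oral dose in 0.5% methocel, three mice. Saphenous vein blood taken at predose, 0.083, 0.5, 1, 6 and 24 h. Plasma obtained by centrifugation at 10,000g, 3 min, 4 °C, stored at -80 °C, then analysed by LC/MS/MS.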

Data set [4] in a line: Oral bioavailability in Balb nu/nu mouse at 10 mg/kg. The class given is ADME, organism-based. To be noted: in vivo. The gist of the method:
as §4

A short description of data set [5]: Cmax in Balb nu/nu mouse at 10 mg/kg, iv. In kind it is ADME, organism-based. Also on record: dose 10 mg/kg, route intravenous. To be noted: in vivo. Put shortly:
as §3

The nature of data set [6]: Antitumor activity against human SET2 cells xenografted in SCID mouse assessed as tumor growth inhibition at 15 mg/kg, po bid for 10 consecutive days. The class given is functional. To be noted: SET-2, read-out: TGI. The gist of the method: (§5)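 Female SCID mice, 5–6 weeks old, given 200 Rads whole-body gamma irradiation, then inoculated s.c. with 10^7 SET-2 cells. Dosing by mouth started at 100-200 mm³ tumours; controls received vehicle (0.5% methocel). Seven animals per study.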
A general note: Xenograft models place foreign cells or tissue in a host animal.

For data set [7], the target named is Dual specificity tyrosine-phosphorylation-regulated kinase 1B (Homo sapiens) (UniProt Q9Y463). The data set is described as follows: Inhibition of human DYRK1B at 0.1 uM. The gist of the method:
as §1

The nature of data set [8]: AUC(infinity) in Balb nu/nu mouse at 10 mg/kg, iv. The class given is ADME, organism-based, Plasma. The arrangement: dose 10 mg/kg, route intravenous, time infinity. To be noted: Balb nu/nu, plasma. The gist of the method:
as §3

Data set [9] relates to Mus musculus. As to the kind of experiment: Toxicity in human SET2 cells xenografted SCID mouse assessed as reversible body weight loss at 50 mg/kg, po bid administered as 5 days on 5 days off for 3 cycles. In kind it is organism-based. The arrangement: dose 50 mg/kg, route oral. To be noted: in vivo, 120 h. Put shortly: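 SET-2 xenografts (10^7 cells s.c.) in irradiated female SCID mice, seven per study, dosed orally from 100-200 mm³ tumours, with 0.5% methocel vehicle controls. Body weight loss recorded at end of treatment.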

The subject of a further data set is A2780. As to the kind of experiment: Antiproliferative activity against human A2780 cells after 72 hrs by Cell Titer-Glo assay. Conditions: A2780, 72 h. The class given is functional, cell-based. For orientation: ATP-based viability assays read luminescence as a measure of living cells.
Data set [10] deals with Tyrosine-protein kinase JAK2 (Homo sapiens, UniProt O60674, V617F).
Data set [11] concerns SET-2. As to the kind of experiment: Effect on total STAT5 level in human SET2 cells at 0.08 to 10 uM after 2 hrs by SDS-PAGE analysis. The class given is functional, cell-based. The gist of the method: (§6)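 SET-2 cells were grown in RPMI 1640 with 10% FBS at 37 °C, 5% CO₂, and exposed to compound or DMSO for 2 h at 37 °C. Cells were washed in cold PBS and lysed in RIPA buffer. Equal lysate amounts went through SDS-PAGE and nitrocellulose transfer, then 5% milk/TBST blocking and overnight 4 °C probing for total STAT3/STAT5 and phospho-STAT, with ECL detection.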

Data set [12] is described as follows: AUC(infinity) in Balb nu/nu mouse at 10 mg/kg, po. In kind it is ADME, organism-based. Also on record: time infinity, dose 10 mg/kg, route oral. Conditions: plasma. Put shortly: as §4
The nature of data set [13]: Antitumor activity against human SET2 cells xenografted in SCID mouse assessed as tumor growth inhibition at 30 mg/kg, po bid for 10 consecutive days. In kind it is functional. Conditions: SET-2, read-out: TGI. The gist of the method:
as §5

The target of data set [14] is Dual specificity protein kinase CLK1 (Homo sapiens) (UniProt P49759). The data set is described as follows: Inhibition of human CLK1 at 0.1 uM. Put shortly:
as §1

Data set [15] has as its system Mus musculus. The data set is described as follows: Toxicity in human SET2 cells xenografted SCID mouse assessed as reversible body weight loss at 30 mg/kg, po bid for 10 consecutive days measured after 10 days. To be noted: in vivo, 240 h.
In a further data set the target is JAK3/JAK1 (Homo sapiens) (UniProt P52333+P23458). As to the kind of experiment: Inhibition of JAK1/3-induced STAT5 phosphorylation in IL-2-activated human DERL7 cells at 10 uM after 2 hrs by SDS-PAGE analysis. In kind it is cell-based. Put shortly: as §2
The nature of data set [16]: Antiproliferative activity against human DERL7 cells after 72 hrs by Cell Titer-Glo assay. In kind it is functional, cell-based. Conditions: DERL7, 72 h.
A short description of data set [17]: Cmax in Balb nu/nu mouse at 10 mg/kg, po. The class given is ADME, organism-based. The arrangement: dose 10 mg/kg, route oral. Conditions: in vivo. Put shortly: as §4
In data set [18] the test system is SET-2. As to the kind of experiment: Inhibition of STAT3 phosphorylation in human SET2 cells xenografted in SCID mouse assessed as tumor growth inhibition at 50 mg/kg, po as single dose measured up to 12 hrs post treatment. In kind it is functional, organism-based. Also on record: dose 50 mg/kg. The gist of the method: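 SET-2 s.c. xenografts in irradiated female SCID mice were given one oral dose. Tumours were collected at several post-treatment times, 3 animals per time. Tumour lysates were western blotted for P-STAT5 and P-STAT3, with GAPDH as loading control.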

For data set [19], the system named is SET-2. As to the kind of experiment: Effect on total STAT3 level in human SET2 cells at 0.08 to 10 uM after 2 hrs by SDS-PAGE analysis. In kind it is functional, cell-based. The gist of the method:
as §6

Data set [20] in a line: Volume of distribution at steady state in Balb nu/nu mouse at 10 mg/kg, iv. In kind it is ADME, organism-based. Also on record: dose 10 mg/kg, route intravenous. To be noted: in vivo, read-out: Vdss. The gist of the method:
as §3

Chain of Dual specificity tyrosine-phosphorylation-regulated kinase 1B (Homo sapiens) (Q9Y463 whole entry, looked up): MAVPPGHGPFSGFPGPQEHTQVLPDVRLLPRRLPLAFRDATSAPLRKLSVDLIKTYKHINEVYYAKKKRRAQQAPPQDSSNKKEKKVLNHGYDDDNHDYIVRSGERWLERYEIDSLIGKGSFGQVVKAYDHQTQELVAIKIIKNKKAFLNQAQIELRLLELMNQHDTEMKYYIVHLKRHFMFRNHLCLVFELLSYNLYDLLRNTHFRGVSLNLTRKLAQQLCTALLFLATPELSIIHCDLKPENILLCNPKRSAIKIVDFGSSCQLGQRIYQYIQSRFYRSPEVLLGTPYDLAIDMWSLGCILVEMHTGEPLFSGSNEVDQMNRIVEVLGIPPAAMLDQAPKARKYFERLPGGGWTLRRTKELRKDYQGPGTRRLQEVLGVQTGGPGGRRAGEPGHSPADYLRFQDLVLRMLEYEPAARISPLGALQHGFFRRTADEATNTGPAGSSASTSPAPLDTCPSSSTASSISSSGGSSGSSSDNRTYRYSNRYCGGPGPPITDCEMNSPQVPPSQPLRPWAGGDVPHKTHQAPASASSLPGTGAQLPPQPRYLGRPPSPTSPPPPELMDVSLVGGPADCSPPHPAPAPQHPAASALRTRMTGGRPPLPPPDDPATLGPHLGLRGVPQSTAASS
Chain of Dual specificity protein kinase CLK1 (Homo sapiens) (P49759 whole entry, looked up): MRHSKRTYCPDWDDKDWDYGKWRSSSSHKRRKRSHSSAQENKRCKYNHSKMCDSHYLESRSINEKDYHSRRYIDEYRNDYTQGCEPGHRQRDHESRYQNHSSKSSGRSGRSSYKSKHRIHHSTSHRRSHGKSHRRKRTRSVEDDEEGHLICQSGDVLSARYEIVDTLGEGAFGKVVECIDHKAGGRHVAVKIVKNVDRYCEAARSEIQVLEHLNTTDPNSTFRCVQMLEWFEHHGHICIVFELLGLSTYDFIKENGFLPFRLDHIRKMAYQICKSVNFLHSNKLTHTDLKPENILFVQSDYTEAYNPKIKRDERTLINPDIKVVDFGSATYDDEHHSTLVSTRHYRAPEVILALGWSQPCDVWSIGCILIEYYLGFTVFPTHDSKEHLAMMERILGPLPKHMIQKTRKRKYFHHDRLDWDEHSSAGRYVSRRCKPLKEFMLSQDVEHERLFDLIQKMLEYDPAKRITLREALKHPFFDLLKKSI
Chain of Tyrosine-protein kinase JAK2 (O60674 whole entry V617F): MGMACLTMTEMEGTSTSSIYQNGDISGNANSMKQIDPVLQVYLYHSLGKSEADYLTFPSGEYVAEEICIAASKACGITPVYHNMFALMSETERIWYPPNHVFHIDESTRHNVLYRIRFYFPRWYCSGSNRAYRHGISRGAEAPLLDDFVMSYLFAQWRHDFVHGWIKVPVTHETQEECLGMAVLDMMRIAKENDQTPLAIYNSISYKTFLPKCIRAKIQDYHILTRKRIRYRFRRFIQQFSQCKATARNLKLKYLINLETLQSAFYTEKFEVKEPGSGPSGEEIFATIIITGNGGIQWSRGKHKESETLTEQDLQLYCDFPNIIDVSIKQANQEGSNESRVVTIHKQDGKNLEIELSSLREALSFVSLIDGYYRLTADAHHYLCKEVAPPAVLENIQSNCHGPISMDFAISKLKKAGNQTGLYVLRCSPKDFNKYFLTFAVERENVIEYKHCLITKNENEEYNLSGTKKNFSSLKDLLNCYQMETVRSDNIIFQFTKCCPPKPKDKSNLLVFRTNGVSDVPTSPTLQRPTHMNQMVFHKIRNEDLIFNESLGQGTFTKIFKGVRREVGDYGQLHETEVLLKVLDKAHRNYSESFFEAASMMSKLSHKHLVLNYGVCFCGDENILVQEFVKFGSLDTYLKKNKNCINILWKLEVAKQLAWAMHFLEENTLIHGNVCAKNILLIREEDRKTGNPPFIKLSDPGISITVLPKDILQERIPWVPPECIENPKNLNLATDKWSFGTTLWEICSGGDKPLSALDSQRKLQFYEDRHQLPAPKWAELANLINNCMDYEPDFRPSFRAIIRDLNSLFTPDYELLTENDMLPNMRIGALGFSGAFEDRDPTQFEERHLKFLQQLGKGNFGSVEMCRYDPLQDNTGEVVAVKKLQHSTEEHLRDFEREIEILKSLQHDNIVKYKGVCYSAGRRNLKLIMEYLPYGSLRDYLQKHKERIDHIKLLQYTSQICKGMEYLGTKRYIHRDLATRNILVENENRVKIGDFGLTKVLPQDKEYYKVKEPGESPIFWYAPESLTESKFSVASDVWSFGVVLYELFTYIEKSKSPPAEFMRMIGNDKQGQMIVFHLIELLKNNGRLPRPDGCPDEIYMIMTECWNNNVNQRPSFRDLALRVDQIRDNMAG
Chain of Dual specificity protein kinase CLK4 (Homo sapiens) (Q9HAZ1 whole entry, looked up): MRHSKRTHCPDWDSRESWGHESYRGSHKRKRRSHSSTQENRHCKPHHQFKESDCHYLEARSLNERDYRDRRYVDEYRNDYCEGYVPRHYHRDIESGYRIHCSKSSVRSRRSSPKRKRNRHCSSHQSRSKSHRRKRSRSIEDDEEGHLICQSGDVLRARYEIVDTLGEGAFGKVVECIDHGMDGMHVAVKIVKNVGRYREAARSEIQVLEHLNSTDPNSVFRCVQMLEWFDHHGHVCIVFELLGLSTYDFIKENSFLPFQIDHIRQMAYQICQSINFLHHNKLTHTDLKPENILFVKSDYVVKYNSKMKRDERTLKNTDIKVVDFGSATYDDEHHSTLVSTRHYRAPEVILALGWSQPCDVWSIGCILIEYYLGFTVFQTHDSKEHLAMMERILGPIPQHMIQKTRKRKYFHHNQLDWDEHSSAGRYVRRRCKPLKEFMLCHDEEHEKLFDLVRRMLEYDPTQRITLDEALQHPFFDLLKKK

By inhibition is commonly meant the drop in the measured response relative to a control, in per cent. The half-life is how long it takes for the measured level to halve. Read a high half-life as slow loss. In general, bioavailability refers to dose-corrected exposure relative to a reference, in per cent. For orientation: Cmax means the maximum level reached in the sampled fluid or tissue. What is called AUC(0-inf) is total exposure, with the tail of the curve extrapolated. A higher AUC(0-inf) goes with more exposure. By pIC50 is commonly meant −log10 of the IC50, conventionally taken in molar units. Higher therefore signals a low IC50. Consider `NC(=O)c1cc(-c2ccnc(N)n2)[nH]c1-c1cc(C(F)(F)F)ccc1Cl`, for which the inhibition in data set [1], in data set [7] and in [14] was 1% in each case. The outcome in the data set with DERL7, with SET-2 [11] and in the data set with SET-2 [19] was inactive. The half-life in data set [2] is 1.1 h; in [3], 2.3 h. Further, the bioavailability in data set [4] was 31%. The Cmax in data set [5] stood at 17.6 µM; in data set [17], 4.2 µM. In data set [6], the inhibition in vivo at 15 mg/kg came to 50%. In addition, the values for the AUC(0-inf) in data set [8] and in data set [12] were 26.4 µM·h and 9.5 µM·h, respectively. The Activity in the data set with Mus musculus [9] is 15%; in the data set on Mus musculus [15], 6%. The pIC50 in the data set on A2780 was 5.83; in data set [10], 6.32; in [16], 5.73. Moreover, the inhibition in vivo at 30 mg/kg in data set [13] was 71%. Moreover, the inhibition result at JAK3/JAK1 (Homo sapiens) and in the data set on SET-2 [18] was “Active” each time. The Vd in [20] stood at 0.9 L/kg.
